Source: ChEMBL document CHEMBL4229388, “Repositioning of the antipsychotic trifluoperazine: Synthesis, biological evaluation and in silico study of trifluoperazine analogs as anti-glioblastoma agents” (Eur J Med Chem, 2018)
Active and inactive are the calls of the source. The rule behind the calls is not given here.

Key:
[1] = system: U-87 MG; assay: Induction of intracellular Ca2+ level in human U87MG cells at 1 to 100 uM by Fura-2 AM dye-based assay relative to trifluoperazine; assay type: functional, U-87MG ATCC
Outline: (§1)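 U87MG cells or neural stem cells (NSCs) were loaded with 5 μM Fura-2 AM plus 1 μM pluronic acid for 40 min at room temperature. Recording was in HEPES-buffered saline at pH 7.3 with 2 mM CaCl₂. Compounds were applied by bath at 1, 3, 10, 30 or 100 μM. Emission at 510 nm was imaged under 340/380 nm excitation, and the ratio was calculated. Peak amplitude was taken relative to the 0–50 s baseline. Dose–response curves gave EC₅₀ and efficacy.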

[2] = system: NSC; assay: Induction of intracellular Ca2+ level in human NSC cells at 100 uM by Fura-2 AM dye-based assay; assay type: cell-based; outline: as §1
[3] = Selectivity ratio of efficacy for induction of intracellular Ca2+ level in human U87MG cells at 1 to 100 uM to efficacy for induction of intracellular Ca2+ level in human NSC cells at 1 to 100 uM; assay type: functional
[4] = Cytotoxicity against human GBL28 cells assessed as reduction in cell viability after 24 hrs by MTT assay; assay type: functional, cell-based
Outline: (§2)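 Cells were grown in DMEM with 10% FBS and penicillin/streptomycin at 37 °C and 5% CO₂, and used up to passage 20. They were seeded at 1.5 × 10³ cells/well, allowed to attach for 24 h, then treated with vehicle or compound diluted in complete medium for 24 h. MTT reagent was added for 2 h. Viability is expressed relative to cell numbers at initial time. n = 16; one-way ANOVA.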

[5] = system: Mus musculus; assay: Toxicity in BALB/c mouse xenografted with human U87MG cells assessed as effect on general appearance at 5 mg/kg/day, ip administered for 21 days with 24 hrs resting period followed by treatment discontinuation till day 39; assay type: organism-based; settings: in vivo
Outline: (§3)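 Same U87MG orthotopic xenograft mice: 5 mg/kg/day i.p. from day 3 for 21 days, or saline (n = 10 each), with dosing stopped until day 39. Mice were checked daily for general appearance, behavioral changes and neurologic deficits, including parkinsonism and extrapyramidal signs.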

[6] = system: Mus musculus; assay: Toxicity in BALB/c mouse xenografted with human U87MG cells assessed as induction of neurologic deficits at 5 mg/kg/day, ip administered for 21 days with 24 hrs resting period followed by treatment discontinuation till day 39; assay type: organism-based; settings: in vivo; outline: as §3
[7] = system: U-87 MG; assay: Induction of intracellular Ca2+ level in human U87MG cells at 1 to 100 uM by Fura-2 AM dye-based assay relative to control; assay type: functional, U-87MG ATCC; outline: as §1
[8] = system: NSC; assay: Induction of intracellular Ca2+ level in human NSC cells at 1 to 100 uM by Fura-2 AM dye-based assay relative to control; assay type: cell-based; settings: read-out: Efficacy; outline: as §1
[9] = system: U-87 MG; assay: Cytotoxicity against human U87MG cells assessed as reduction in cell viability at 1 to 20 uM after 24 hrs by MTT assay relative to control; assay type: functional, U-87MG ATCC; outline: as §2
[10] = Potency index, ratio of trifluoperazine IC50 to test compound IC50 for human GBL28 cells; assay type: functional
[11] = system: U-87 MG; assay: Potency index, ratio of trifluoperazine IC50 to test compound IC50 for human U87MG cells; assay type: functional, U-87MG ATCC
[12] = system: NSC; assay: Cytotoxicity against human NSC cells assessed as reduction in cell viability at 1 to 20 uM after 24 hrs by MTT assay relative to control; assay type: cell-based; outline: as §2
[13] = system: U-87 MG; assay: Cytotoxicity against human U87MG cells assessed as reduction in cell viability after 24 hrs by MTT assay; assay type: functional, cell-based, U-87MG ATCC; outline: as §2
[14] = system: U-87 MG; assay: Induction of intracellular Ca2+ level in human U87MG cells by Fura-2 AM dye-based assay; assay type: functional, cell-based, U-87MG ATCC; outline: as §1
[15] = system: U-87 MG; assay: Antitumor activity against human U87MG cells xenografted in BALB/c mouse assessed as reduction in tumor size at 5 mg/kg/day, ip administered for 21 days with 24 hrs resting period followed by treatment discontinuation till day 39 by hematoxylin and eosin staining based confocal microscopic analysis relative to control; assay type: functional, U-87MG ATCC; design: scale not given: the % may be the effect or the level left
Outline: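 Athymic BALB/c nu/nu mice given intracranial U87MG cells (2.5 × 10⁵ cells in 5 μL) into the left frontal lobe (2 mm lateral from bregma, 0.5 mm anterior, 3.5 mm deep). Treatment began on day 3: 5 mg/kg/day i.p., or 0.9% saline for controls (n = 10 each). Dosing ran 21 days, then stopped until day 39. Brains were fixed in 4% PFA, paraffin-embedded, cut at 5 μm and H&E-stained. Tumor volume = [major axis × (minor axis)²]/2.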

[16] = system: U-87 MG; assay: Antitumor activity against human U87MG cells xenografted in BALB/c mouse assessed as increase in mouse survival at 5 mg/kg, ip administered for 21 days with 24 hrs resting period followed by treatment discontinuation and measured on day 39; assay type: functional, U-87MG ATCC
Outline: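 Orthotopic model in athymic BALB/c nu/nu mice: U87MG cells (2.5 × 10⁵ in 5 μL) injected into the left frontal lobe (2 mm lateral to bregma, 0.5 mm anterior, 3.5 mm deep). From day 3, drug was given i.p. at 5 mg/kg/day or 0.9% saline to controls (n = 10 each) for 21 days. Mice were monitored daily and sacrificed when moribund; survival curves were compared by log-rank test.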

[17] = system: NSC; assay: Cytotoxicity against human NSC cells assessed as reduction in cell viability after 24 hrs by MTT assay; assay type: cell-based; outline: as §2
[18] = system: U-87 MG; assay: Induction of intracellular Ca2+ level in human U87MG cells at 100 uM by Fura-2 AM dye-based assay relative to trifluoperazine; assay type: functional, cell-based; settings: U-87MG ATCC; outline: as §1
[19] = system: Mus musculus; assay: Toxicity in BALB/c mouse xenografted with human U87MG cells assessed as effect on behavioral changes at 5 mg/kg/day, ip administered for 21 days with 24 hrs resting period followed by treatment discontinuation till day 39; assay type: organism-based; settings: in vivo; outline: as §3
[20] = Cytotoxicity against human GBL28 cells assessed as reduction in cell viability at 1 to 20 uM after 24 hrs by MTT assay relative to control; assay type: functional; outline: as §2

`CC1CCN(CCCN2c3ccccc3Sc3ccc(C(F)(F)F)cc32)CC1` gave an Activity [1] of 83%.

In the case of `FC(F)(F)c1ccc2c(c1)N(CCCCN1CCN(c3ccccc3)CC1)c1ccccc1S2`, the Activity [1] is reported as 94%.

With `FC(F)(F)c1ccc2c(c1)N(CCCCN1CCC(N3CCCC3)CC1)c1ccccc1S2` the Activity [2] was “Non-Toxic”, the Ratio [3] was 2 and the IC50 [4] was 2.2 µM. For the same molecule, the Activity [5] was “Non-Toxic”, the Activity [6] was “Non-Toxic” and the Efficacy [7] was 100%. For the same molecule, the Emax [8] was 50%, the Efficacy [9] was 82% and the “Ratio IC50” value [10] was 4 - 5. For the same molecule, the “Ratio IC50” value [11] was 4 - 5, the Efficacy [12] was 45% and the IC50 [13] was 2.3 µM. It also gave an EC50 [14] of 6.2 µM, an Activity [15] of 88% and a Survival [16] of 6 days. For the same molecule, the IC50 [17] was 3.2 µM, the Activity [18] was “Active” and the Activity [19] was “Non-Toxic”. For the same molecule, the Efficacy [20] was 85% and the Activity [1] was 134%.

`CC1CCN(CCCCN2c3ccccc3Sc3ccc(C(F)(F)F)cc32)CC1` showed an Activity [1] of 93%.

For `CN1CCCN(CCCCN2c3ccccc3Sc3ccc(C(F)(F)F)cc32)CC1`, the Activity [1] was 107%.

`FC(F)(F)c1ccc2c(c1)N(CCCN1CCNCC1)c1ccccc1S2` gave an Activity [1] of 108%.

`CC1CCN(CCCCN2c3ccccc3Sc3ccc(F)cc32)CC1` gave an Activity [1] of 110%.

For `Clc1ccc2c(c1)N(CCCCN1CCC(N3CCCC3)CC1)c1ccccc1S2`, the Activity [1] was 101%.

With `CN1CCN(CCCN2c3ccccc3Sc3ccc(C(F)(F)F)cc32)CC1` [TRIFLUOPERAZINE] the Activity [2] was “Non-Toxic”, the IC50 [4] was 10.2 µM and the Efficacy [7] was 79%. The Efficacy [9] was 82%, the Efficacy [12] was 21% and the IC50 [13] was 9.9 µM. It also gave an EC50 [14] of 13.5 µM, an IC50 [17] of 10.1 µM and an Efficacy [20] of 85%.

With `CC1CCN(CCCN2c3ccccc3Sc3ccc(Cl)cc32)CC1` the Activity [1] was 88%.

With `FC(F)(F)c1ccc2c(c1)N(CCCCN1CCC(N3CCOCC3)CC1)c1ccccc1S2` the Activity [2] was “Non-Toxic”, the IC50 [4] was 6.5 µM and the Efficacy [9] was 82%. It also gave an Efficacy [12] of 21%, an IC50 [13] of 7.1 µM and an EC50 [14] of 19.9 µM. For the same molecule, the IC50 [17] was 5.6 µM, the Activity [18] was “Active” and the Efficacy [20] was 85%. It also gave an Activity [1] of 120%.

In the case of `CSc1ccc2c(c1)N(CCCN1CCC(C)CC1)c1ccccc1S2`, the Activity [1] is reported as 76%.

In the case of `CSc1ccc2c(c1)N(CCCCN1CCC(C)CC1)c1ccccc1S2`, the Activity [1] is reported as 72%.

For `FC(F)(F)c1ccc2c(c1)N(CCCCN1CCC(N3CCCCC3)CC1)c1ccccc1S2`, the Activity [2] was “Non-Toxic”, the IC50 [4] was 2.1 µM and the Efficacy [9] was 82%. The “Ratio IC50” value [10] was 4 - 5, the “Ratio IC50” value [11] was 4 - 5 and the Efficacy [12] was 43%. The IC50 [13] was 2.2 µM, the EC50 [14] was 6.7 µM and the IC50 [17] was 3.1 µM. For the same molecule, the Activity [18] was “Active”, the Efficacy [20] was 85% and the Activity [1] was 123%.

Molecule `FC(F)(F)c1ccc2c(c1)N(CCCN1CCC(N3CCCC3)CC1)c1ccccc1S2` has an Activity [1] of 72%.
